For experiment [1], the system named is T47D. The experiment in a line: Induction of apoptosis in human T47D cells assessed as caspase activation by HTS assay. The experiment is classed as functional, cell-based.
The test system of experiment [2] is SNU-398. The experiment in a line: Induction of apoptosis in human SNU398 cells assessed as caspase activation by HTS assay. In kind it is functional, cell-based.
The test system of experiment [3] is HCT-116. The experiment in a line: Induction of apoptosis in human HCT116 cells assessed as caspase activation by HTS assay. The experiment is classed as functional, cell-based.
In experiment [4] the test system is SNU-398. In words: Growth inhibition of human SNU398 cells. The experiment is classed as functional. In short, it runs like this:
(§1)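 GI50 from a cell growth inhibition assay in T47D, HCT116 and SNU398 cells, run in 96-well format following an earlier protocol. Values are means of three or more experiments ± SEM.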

For experiment [5], the system named is T47D. In words: Growth inhibition of human T47D cells. The experiment is classed as functional. In short, it runs like this: as §1
The nature of experiment [6]: Inhibition of tubulin polymerization.
Experiment [7] deals with HCT-116. In words: Growth inhibition of human HCT116 cells. The experiment is classed as functional. A digest of the protocol: as §1

The structures appear in SMILES notation. pEC50, pIC50: −log10 of the molar value. Bounds are passed on as bounds.

On to `COC(=O)C1=C(N)Oc2c(ccc3[nH]ccc23)C1c1cc(Br)c(OC)c(OC)c1` (stereo unspecified), for which the figures for the pEC50 with T47D [1], in the experiment on SNU-398 [2] and in the experiment on HCT-116 [3] were 5.85, 6.00 and 6.18, respectively.

For `CCn1ccc2c3c(ccc21)C(c1cc(Br)c(OC)c(OC)c1)C(C#N)=CO3` (stereo unspecified), the values for the pEC50 in the experiment on T47D [1], with SNU-398 [2] and with HCT-116 [3] were 7.15, 7.06 and 6.82, respectively.

As for `COc1cc(C2C(C#N)=COc3c2ccc2c3ccn2C)cc(Br)c1OC` (stereo unspecified), the pEC50 (usually −log10 of the EC50, conventionally taken in molar units) was 7.54 with T47D [1], 7.47 with SNU-398 [2] and 7.42 with HCT-116 [3]. Moreover, the GI50 (as a rule, the concentration giving 50% growth inhibition) in the experiment with SNU-398 [4] was 4 nM; in the experiment on T47D [5], 6 nM; in the experiment with HCT-116 [7], 6 nM. Moreover, the pIC50 (usually −log10 of the IC50, conventionally taken in molar units) in experiment [6] was above 6.30.

Take `COc1cc(C2C(C#N)=C(NC(=O)Nc3ccccc3)Oc3cc(N(C)C)ccc32)cc(Br)c1OC` (stereo unspecified): the values for the pEC50 in the experiment on T47D [1], in the experiment with SNU-398 [2] and with HCT-116 [3] were 7.17, 7.03 and 7.08, respectively.

For the compound `COc1cc(C2C(C#N)=C(N3C(=O)CCC3=O)Oc3cc(N(C)C)ccc32)cc(Br)c1OC` (stereo unspecified), the pEC50 in the experiment with T47D [1] was 6.60; with SNU-398 [2], 6.72; in the experiment with HCT-116 [3] it was 6.38.

Regarding `COc1cc(C2C(C#N)=C(N)Oc3c2ccc2[nH]ccc32)cc(Br)c1OC` (stereo unspecified), the negative-log IC50 (pIC50) in experiment [6] is 6.30.

`N#CC1=C(N)Oc2c(ccc3[nH]ccc23)C1c1ccccc1` (stereo unspecified): the pEC50 in the experiment with T47D [1] is 6.57. Further, the pIC50 in experiment [6] is 5.52.

Take `COc1cc(C2C(C#N)=COc3cc(N(C)C)ccc32)cc(Br)c1OC` (stereo unspecified): the pEC50 with T47D [1] is 7.19; with SNU-398 [2], 7.11; in the experiment on HCT-116 [3] it was 7.03. Besides, the concentration for 50% growth inhibition (GI50) in the experiment with SNU-398 [4] came to 17 nM; with T47D [5], 66 nM; in the experiment on HCT-116 [7] it was 51 nM.

For `COc1cc(C2C(C#N)=COc3c2ccc2[nH]ccc32)cc(Br)c1OC` (stereo unspecified), the pEC50 with T47D [1] is 7.33; in the experiment on SNU-398 [2] it was 7.28; in the experiment on HCT-116 [3], 7.18. The figures for the GI50 with SNU-398 [4], with T47D [5] and in the experiment with HCT-116 [7] were 34 nM, 73 nM and 53 nM, respectively. In addition, the pIC50 in experiment [6] was above 6.30.

Regarding `CCOC(=O)C1=C(N)Oc2c(ccc3[nH]ccc23)C1c1cc(Br)c(OC)c(OC)c1` (stereo unspecified), the pEC50 was 5.49 in the experiment with T47D [1], 5.66 in the experiment on SNU-398 [2] and 5.52 with HCT-116 [3]. In addition, the GI50 in the experiment on SNU-398 [4] is 1600 nM; in the experiment with T47D [5], 3300 nM; in the experiment on HCT-116 [7], 4300 nM.
